# Experimental data: ChEMBL document CHEMBL1933011, “Probing the antiamoebic and cytotoxicity potency of novel tetrazole and triazine derivatives” (Eur J Med Chem, 2012)
# What was measured:
# HepG2 [1] = assay: Cytotoxicity against human HepG2 cells after 48 hrs by MTT assay; format: cell-based; conditions: for IC50: Homo sapiens, HepG2, 48 h; for Activity: human, hepg2, 48 h
# In short: (§1)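 HepG2 in DMEM/10% FBS, 1.2 × 10^4 cells/well, grown 48 h before dosing. Compounds from 10% DMSO stocks diluted in medium, 3.13–100 µM, 48 h at 37 °C, 5% CO2. MTT (5 mg mL-1) for 4 h, DMSO solubilisation, absorbance at 570 nm (reference 655 nm). Viability is treated absorbance relative to untreated control. Triplicate, repeated thrice.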
# [2] = Cytotoxicity against human HepG2 cells assessed as viable cells at 3.13 uM after 48 hrs by MTT assay; format: cell-based; conditions: read-out: Activity; in short: as §1
# HepG2 [3] = assay: Cytotoxicity against human HepG2 cells up to 100 uM after 48 hrs by MTT assay; format: cell-based; conditions: hepg2, 48 h; in short: as §1
# HepG2 [4] = assay: Cytotoxicity against human HepG2 cells up to 50 uM after 48 hrs by MTT assay; format: cell-based; conditions: hepg2, 48 h; in short: as §1
# [5] = Cytotoxicity against human HepG2 cells assessed as viable cells at 25 uM after 48 hrs by MTT assay; format: cell-based; conditions: read-out: Activity; in short: as §1
# Entamoeba histolytica = assay: Antiamoebic activity against Entamoeba histolytica HM-1:IMSS after 72 hrs by microdilution method; format: functional, organism-based
# In short: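 E. histolytica HM1:IMSS trophozoites in Diamond TYIS-33 medium; 1 mg mL-1 DMSO stocks, two-fold serial dilutions; 1.7 × 10^4 amoebae/well; sealed, gassed with nitrogen 10 min, 35.5 °C for 72 h. Wells methanol-fixed, eosin-stained, dye released in 0.1N NaOH, OD 490 nm. % inhibition vs control plotted against log dose; IC50 by linear regression. Triplicate, repeated thrice.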
# [6] = Safety index, ratio of IC50 for human HepG2 cells to IC50 for Entamoeba histolytica HM-1:IMSS; format: toxicity, cell-based; conditions: read-out: Ratio IC50
# In short: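 Safety index calculated as HepG2 MTT IC50 (48 h) divided by E. histolytica HM1:IMSS IC50 (72 h microdilution).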
SMILES,IC50 (Entamoeba histolytica),IC50 (HepG2 [1]),Activity (HepG2 [1]),"viability at 48 h, 3.13 µM [2]",Activity (HepG2 [3]),Activity (HepG2 [4]),"viability at 48 h, 25 µM [5]",selectivity ratio [6]
O=S(=O)(c1ccc(Cl)cc1Cl)n1nnnc1-c1ccc2c(c1)OCO2,6.9 µM,85 µM,Dose-dependent effect,92.5%,Toxic,Toxic,≥ 70%,12.3
O=[N+]([O-])c1ccc(S(=O)(=O)n2nnnc2-c2ccc3c(c2)OCO3)cc1,3.75 µM,84.7 µM,Dose-dependent effect,92.5%,Toxic,Toxic,≥ 70%,22.6
O=S(=O)(Nc1nc(NS(=O)(=O)c2ccccc2)nc(-c2ccc3c(c2)OCO3)n1)c1ccccc1,2.6 µM,> 100 µM,Dose-dependent effect,92.5%,Toxic,Toxic,≥ 70%,> 38.5
Cc1ncc([N+](=O)[O-])n1CCO [METRONIDAZOLE],–,> 100 µM,–,92.5%,–,–,–,> 55.5
O=S(=O)(c1ccc(Cl)cc1)n1nnnc1-c1ccc2c(c1)OCO2,4.85 µM,> 100 µM,Dose-dependent effect,92.5%,Toxic,Toxic,≥ 70%,> 20.6
O=S(=O)(c1ccccc1)n1nnnc1-c1ccc2c(c1)OCO2,7.56 µM,> 100 µM,Dose-dependent effect,92.5%,Toxic,Toxic,≥ 70%,> 13.2
CC(C)c1ccc(S(=O)(=O)Nc2nc(NS(=O)(=O)c3ccc(C(C)C)cc3)nc(-c3ccc4c(c3)OCO4)n2)cc1,2.85 µM,> 100 µM,Dose-dependent effect,92.5%,Toxic,Toxic,≥ 70%,> 35.1
Cc1ccc(S(=O)(=O)n2nnnc2-c2ccc3c(c2)OCO3)cc1,6.1 µM,> 100 µM,Dose-dependent effect,92.5%,Toxic,Toxic,≥ 70%,> 16.4
c1cc2c(cc1-c1nnn[nH]1)OCO2,14.2 µM,–,Dose-dependent effect,92.5%,Toxic,Toxic,≥ 70%,–
O=S(=O)(Nc1nc(NS(=O)(=O)c2ccc(Cl)cc2)nc(-c2ccc3c(c2)OCO3)n1)c1ccc(Cl)cc1,1.05 µM,> 100 µM,Dose-dependent effect,92.5%,Toxic,Toxic,≥ 70%,> 95.2

# The next lines start with results.
IC50 (Entamoeba histolytica),SMILES,IC50 (HepG2 [1]),Activity (HepG2 [1]),"viability at 48 h, 3.13 µM [2]",Activity (HepG2 [3]),Activity (HepG2 [4]),"viability at 48 h, 25 µM [5]",selectivity ratio [6]
1.02 µM,O=[N+]([O-])c1ccc(S(=O)(=O)Nc2nc(NS(=O)(=O)c3ccc([N+](=O)[O-])cc3)nc(-c3ccc4c(c3)OCO4)n2)cc1,> 100 µM,Dose-dependent effect,92.5%,Toxic,Toxic,≥ 70%,> 98
6.28 µM,CC(C)c1ccc(S(=O)(=O)n2nnnc2-c2ccc3c(c2)OCO3)cc1,> 100 µM,Dose-dependent effect,92.5%,Toxic,Toxic,≥ 70%,> 15.9
2.15 µM,Cc1ccc(S(=O)(=O)Nc2nc(NS(=O)(=O)c3ccc(C)cc3)nc(-c3ccc4c(c3)OCO4)n2)cc1,> 100 µM,Dose-dependent effect,92.5%,Toxic,Toxic,≥ 70%,> 46.5
3.54 µM,Nc1nc(N)nc(-c2ccc3c(c2)OCO3)n1,–,Dose-dependent effect,92.5%,Toxic,Toxic,≥ 70%,–
2.56 µM,O=S(=O)(Nc1nc(NS(=O)(=O)c2ccc(Cl)cc2Cl)nc(-c2ccc3c(c2)OCO3)n1)c1ccc(Cl)cc1Cl,> 100 µM,Dose-dependent effect,92.5%,Toxic,Toxic,≥ 70%,> 39.1
